Assay outcomes (PubChem)
FXN GAA850 act: frataxin GAA850 promoter activation; HEK293 lucGAA850 FXN promoter luciferase reporter, 24 h; percent of 10 µM SAHA response; activation, % at 6 µM; 360,000 tested, 0.56% active; AID 540364;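 active means activation above the average of all compounds screened plus 3 SD, cutoff fixed separately per campaign, cut at about 7.5% in these data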;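 further: 0% = DMSO wells and 100% = 10 µM SAHA wells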
SR-BI DiI inh: inhibitors of mouse SR-BI mediated HDL lipid uptake | Q61009 | ldlA[mSR-BI] CHO cells, DiI-HDL uptake fluorescence, 3 h | inhibition, % at 12.5 µM | 320,000 tested, 0.96% active;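 active means mean replicate inhibition of at least 70% and a set share of replicates each scoring 70 or more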;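 further: 0% = median of neutral control wells and 100% = median of positive control wells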
Target sequence (Q61009 whole entry, looked up): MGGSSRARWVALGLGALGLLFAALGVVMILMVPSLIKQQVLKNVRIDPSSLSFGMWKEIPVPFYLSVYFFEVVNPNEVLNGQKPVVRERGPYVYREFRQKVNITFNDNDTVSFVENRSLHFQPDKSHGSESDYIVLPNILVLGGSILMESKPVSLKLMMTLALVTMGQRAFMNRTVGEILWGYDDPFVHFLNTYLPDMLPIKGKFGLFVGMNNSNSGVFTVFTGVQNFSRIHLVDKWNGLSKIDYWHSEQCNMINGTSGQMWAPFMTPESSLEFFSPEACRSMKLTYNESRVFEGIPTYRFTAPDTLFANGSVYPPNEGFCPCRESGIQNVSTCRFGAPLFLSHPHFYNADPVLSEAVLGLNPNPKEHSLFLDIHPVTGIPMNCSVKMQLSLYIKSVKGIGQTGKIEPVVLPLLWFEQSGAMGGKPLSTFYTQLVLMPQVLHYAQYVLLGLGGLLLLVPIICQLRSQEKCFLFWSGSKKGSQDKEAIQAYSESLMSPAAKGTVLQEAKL
AHR activator: activates the human aryl hydrocarbon receptor; AHR-responsive luciferase reporter cells, luminescence; activation, % at 5 µM; P35869; 320,000 tested, 2.5% active; AID 2796; in the data active means activation above about 47%;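 further: 0% = vehicle wells and 100% = reference agonist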
ABCB6 inh MLPCN: blocks the human ABCB6 transporter; AID 602162; fluorescence ratio to DMSO, % at 10 µM; K562-ABCB6 porphyrin accumulation, flow cytometry, 1 h; active compounds read low; 360,000 tested, 0.19% active; Q9NP58;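 active means fluorescence ratio to DMSO below 75%, the collection mean minus 3 SD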;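 further: signal is porphyrin accumulated inside mitochondria; 100% equals median channel fluorescence of DMSO control wells; lower ratio means ABCB6 inhibition with less porphyrin fluorescence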
HIF activator: HIF pathway transcriptional activation; U2OS HRE-luciferase reporter, luminescence; normalized: DMSO 0%, desferrioxamine 100%; activation, % at 7.5 µM (by protocol); 300,000 tested, 0.32% active; AID 1910;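 active means mean activation of at least 10% of the iron chelator positive control signal, with at least half of replicates also reaching 10%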
SR-BI DiI-HDL act: enhances SR-BI lipid uptake from DiI-HDL; CHO ldlA[mSR-BI] cells, DiI-HDL uptake fluorescence, 3 h; 100 = double the neutral-control signal; activation, % at 12.5 µM; 320,000 tested, 0.096% active; AID 504775;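 active means mean replicate activation of at least 60% and every replicate at or above 60%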;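 further: 0% = median plate neutral-control signal and 100% = twice that signal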
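Test system: SR-BI-overexpressing, LDLR-lacking CHO cells; Medium: Ham's F12 with 0.5% BSA, HEPES 25 mM, pH 7.4; Schedule: 3 h, 37 °C; Technique: bottom-read fluorescence, 550/595 nm.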
* hit, by the source's call; . = not tested or not shown. Compounds with a hit are over-represented: about 3.9% of the library has one in this group of screens.

SMILES	FXN GAA850 act	SR-BI DiI inh	AHR activator	ABCB6 inh MLPCN	HIF activator	SR-BI DiI-HDL act
CC(=O)c1cccc(NC(=O)/C=C/c2ccc(S(=O)(=O)N3CCOCC3)cc2)c1	0	72*	9	102	.	-72
COc1ccc(/C=C/C(=O)NC(=S)NCCc2ccc(OC)c(OC)c2)cc1	1	83*	4	99	0	-83
COc1ccc(-c2ccc3c(c2)C2CC3CCN2C(=O)OCc2ccccc2)cc1 (configuration not stated)	0	-12	.	101	.	12
CCC(C)NC(=O)C1CCC(CNS(=O)(=O)c2ccc3c(c2)CC(C)N3C(C)=O)CC1 (configuration not stated)	1	-22	2	98	-1	22
CCOc1ccc(C(=O)Nc2ccc(N3CCN(C)CC3)cc2)cc1Br	1	.	57*	99	2	.
NC(=O)c1ccccc1N=Cc1ccccn1	1	-28	4	90	0	28
CN(CC(=O)Nc1ccc(F)c(F)c1F)C(=O)/C=C/c1ccc(Cl)cc1	0	-25	1	105	225*	25
Cc1nnc(SCCC(C)C)[nH]c1=O	-2	-96	3	99	0	96*
NCCCn1c(C(=O)c2cc(Cl)c(N)c(Cl)c2)c2ccccc2[n+]1[O-]	1	29	72*	95	3	-29
CSc1ccc(/C=c2\s/c(=C\C(=O)C(C)(C)C)n(CC(=O)NCCC3=CCCCC3)c2=O)cc1	0	30	3	98	0	-30
O=C(c1ccc(CS(=O)c2ccccc2Cl)o1)N1CCN(c2ccccn2)CC1 (configuration not stated)	-2	32	59*	101	3	-32
CN(C)/C=N/c1nc2nccc(-c3cccs3)n2n1	0	-20	75*	97	0	20
CC(=O)Nc1ccc(NC(=O)c2ccc([N+](=O)[O-])cc2Cl)cc1	1	19	-6	100	0	-19
CCNC(=S)Nc1cc2oc3ccccc3c2cc1OC	1	84*	70*	90	2	-84
CCOC(=O)c1cc(Cl)c2c(ccc3ccccc32)n1	1	.	.	99	.	.
CCN(C(=O)CSc1nc2cc(S(=O)(=O)N(CC)CC)ccc2o1)C1CCS(=O)(=O)C1 (configuration not stated)	0	15	-4	95	0	-15
Cn1c(C(=O)NC2CCCCCC2)cc2c(=O)n(C)c3ccccc3c21	-1	16	51*	104	1	-16
CC(C)c1ccc(-c2nc(N3CCCCCC3)nc3n[nH]c(N)c23)cc1	-1	90*	5	98	-1	-90
CCCc1nc2oc3ccccc3c(=O)c2c(=O)n1-c1ccccc1	-3	.	100*	98	3	.
CC1=Nc2ccccc2/C1=C/c1nc(-c2ccc(C)s2)oc1O	1	103*	8	113	1	-103
Cc1[nH]n(-c2ccccc2)c(=O)c1N=Nc1ccc(Cl)cc1	0	2	51*	102	-4	-2
CC(C(=O)Nc1ccccc1-c1ccccc1)N1CCN(C(=O)c2ccccc2)CC1 (configuration not stated)	-1	.	2	97	34*	.
CC(=O)N/N=C(\C)c1cccc(C(F)(F)F)c1	-1	-18	5	105	0	18
COc1cc(/C=N/NC(=O)c2cc3ccccc3[nH]2)ccc1O	0	42	53*	94	-1	-42
COC(=O)c1cccc(NC(=O)NC(=O)c2ccc(Cl)cc2)c1	0	-3	-12	103	-3	3
SMILES	FXN GAA850 act	SR-BI DiI inh	AHR activator	ABCB6 inh MLPCN	HIF activator	SR-BI DiI-HDL act
COc1cccc(NC(=O)c2cc(-c3cccnc3)nc3c(Cl)cccc23)c1	-2	82*	24	97	0	-82
CCN(CC)S(=O)(=O)c1ccc(N2CCOCC2)c(NC(=O)CC2OC(=O)c3ccccc32)c1 (configuration not stated)	0	2	5	103	2	-2
CC(=O)NC(c1ccc2ccccc2c1)c1ccc2cccnc2c1O (configuration not stated)	-10	-21	1	99	90*	21
Cc1ccc(-n2c(SCC(=O)NCCN3C(=O)CSC3=O)nnc2-c2ccccc2F)cc1	-1	-19	-1	95	0	19
O=C(CSc1ccc(-c2ccccn2)nn1)c1ccccc1	4	.	4	94	2	.
Cc1n[nH]c(=S)n1/N=C/c1ccccc1OCc1ccc(Cl)cc1	8.3*	64	46	101	2	-64
Cc1cc(C)n(-c2nc(-c3ccc(Cl)cc3)cs2)n1	3	36	60*	89	1	-36
Cc1nn(-c2cccc(Cl)c2)c2nc(-c3ccco3)cc(C(=O)O)c12	2	-9	15	100	0	9
CCC1CCCCN1C(=O)CSc1nnc(-c2ccc(Cl)cc2)o1 (configuration not stated)	-1	4	0	105	0	-4
COc1cc(/C=C/C(=O)OCC(=O)Nc2cc(S(=O)(=O)N(C)C)ccc2Cl)ccc1O	0	52	-1	97	0	-52
NS(=O)(=O)c1cnccc1NCCc1ccccc1	1	.	1	100	-1	.
COc1ccc(NC(C)=O)cc1NC(=O)c1ccc2ccccc2c1	-1	21	74*	93	0	-21
COc1ccccc1NC(=O)CCCn1c(=S)[nH]c2ccccc2c1=O	3	-4	48*	101	0	4
Oc1ccccc1N=Nc1nc(-c2ccccc2)c(-c2ccccc2)[nH]1	-15	53	5	107	220*	-53
CCCCC(=O)Nc1cc(OCC)c(NC(=S)NC)cc1OCC	1	-2	71*	96	0	2
O=C(NCCN1CCOCC1)c1cc(-c2ccccc2)nc2ccccc12	-1	.	.	100	.	.
Cn1c(/N=C/c2cccs2)nc2ccccc21	2	-15	10	95	0	15
CNC(C)C#Cc1ccc2c(=O)c3c(OC)cccc3oc2c1 (configuration not stated)	.	.	97*	.	4	.
CCc1ccc(-c2cc(C(=O)N/N=C/c3c[nH]c4ccccc34)[nH]n2)cc1	-3	69	55*	90	-15	-69
C=C1C(=O)O[C@H]2C[C@]3(C)C([C@@H](OC(=O)/C(C)=C/C)[C@H]12)[C@](C)(O)CC[C@H]3O (some centres not stated)	1	-9	1	96	1	9
O=C(NNc1ccnc2cc(Cl)ccc12)C1CCCCC1	-4	-1	13	93	0	1
CN(C)c1ccc(C(=O)c2ccc(O)cc2O)cc1	1	1	36	98	3	-1
COc1ccc(OC)c(NC(=O)CS(=O)(=O)Cc2ccccc2)c1	1	8	.	104	0	-8
COc1cccc(OC)c1C(=O)Nc1nnc(-c2ccc(F)cc2)s1	2	5	74*	96	-12	-5
O=C(N/N=C/c1sc2ccccc2c1O)c1cccc2ccccc12	-2	106*	20	105	12*	-106
Cc1ccc(S(=O)(=O)CS(=O)(=O)c2ccc(C)cc2)cc1	-1	-8	.	191	.	8
O=C(Nc1ccc(Cl)c(Cl)c1)c1csc(-c2ccccc2)n1	-2	-26	74*	97	0	26
